Data reported in ChEMBL document CHEMBL3244395, “Antimycotic imidazoles. 2. Synthesis and antifungal properties of esters of 1-[2-hydroxy(mercapto)-2-phenylethyl]-1H-imidazoles” (J Med Chem, 1978).
≈ marks a conversion by molar mass, not a printed value. Calls of active or inactive are those of the source. No cut-off for these calls is given here.

Tests used:
Candida albicans [1] = test: Antifungal activity against Candida albicans ATCC 10231 assessed as lowest concentration required for total inhibition by broth dilution assay; type: functional; conditions: read-out: MIC100
How it was run: (§1)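 Broth dilution against dermatophytes, C. albicans ATCC 10231 and 14053, and C. neoformans. The end point is the lowest concentration with total inhibition. "<" marks the lowest level tested, and ">" marks partial growth at that dilution.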

Staphylococcus aureus = test: Antibacterial activity against Staphylococcus aureus ATCC 12600 assessed as lowest concentration required for total inhibition by broth microdilution assay; type: functional; conditions: read-out: MIC100
How it was run: (§2)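 Broth microdilution against the listed ATCC […] strains. The value is the lowest concentration giving total inhibition. "<" marks the lowest level tested, and ">" marks partial growth at that dilution.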

Epidermophyton floccosum = test: Antifungal activity against Epidermophyton floccosum assessed as lowest concentration required for total inhibition broth dilution assay; type: functional; conditions: read-out: MIC100; how it was run: as §1
[2] = Lipophilic-hydrophilic balance, Rm of the compound assessed as change in compound Rm to miconazole Rm by reverse-phase TLC method; type: physicochemical
Candida albicans [3] = test: Antifungal activity against Candida albicans in mouse vaginal infection model compound applied intravaginally as 2% formulation in an aqueous propylene glycol cream for 4 days bid; type: functional, organism-based; conditions: Vagina
How it was run: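 Mice with vaginal C. albicans infection, following Wildfeuer's method. The compound was applied intravaginally as a 2% formulation in an aqueous propylene glycol cream, twice daily for 4 days. Read-out was animals cured over total number infected.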

Cutibacterium acnes = test: Antibacterial activity against Corynebacterium acnes ATCC 11828 assessed as lowest concentration required for total inhibition by broth microdilution assay; type: functional; conditions: read-out: MIC100; how it was run: as §2
Nannizzia gypsea = test: Antifungal activity against Microsporum gypseum assessed as lowest concentration required for total inhibition broth dilution assay; type: functional; conditions: read-out: MIC100; how it was run: as §1
[4] = system: Erysipelothrix rhusiopathiae; test: Antibacterial activity against Erysipelothrix insidiosa ATCC 19414 assessed as lowest concentration required for total inhibition by broth microdilution assay; type: functional; conditions: read-out: MIC100; how it was run: as §2
Candida albicans [5] = test: Antifungal activity against Candida albicans ATCC 14053 assessed as lowest concentration required for total inhibition by broth dilution assay; type: functional; conditions: read-out: MIC100; how it was run: as §1
Cryptococcus neoformans = test: Antifungal activity against Cryptococcus neoformans assessed as lowest concentration required for total inhibition by broth dilution assay; type: functional; conditions: read-out: MIC100; how it was run: as §1
Pasteurella multocida = test: Antibacterial activity against Pasteurella multocida ATCC 19427 assessed as lowest concentration required for total inhibition by broth microdilution assay; type: functional; conditions: read-out: MIC100; how it was run: as §2
[6] = system: Trichophyton mentagrophytes; test: Antifungal activity against Trichophyton mentagrophytes assessed as lowest concentration required for total inhibition broth dilution assay; type: functional; conditions: read-out: MIC100; how it was run: as §1
Enterococcus faecalis = test: Antibacterial activity against Streptococcus faecalis ATCC 14506 assessed as lowest concentration required for total inhibition by broth microdilution assay; type: functional; conditions: read-out: MIC100; how it was run: as §2
Microsporum audouinii = test: Antifungal activity against Microsporum audouinii assessed as lowest concentration required for total inhibition broth dilution assay; type: functional; conditions: read-out: MIC100; how it was run: as §1
[7] = silicone oil-impregnated silica gel, MeCN-H2O-AcOH

Row | SMILES | MIC (Candida albicans [1]) [µg/mL] | MIC (Staphylococcus aureus) [µg/mL] | MIC (Epidermophyton floccosum) [µg/mL] | deltaRm [2, 7] | Activity (Candida albicans [3]) | MIC (Cutibacterium acnes) [µg/mL] | MIC (Nannizzia gypsea) [µg/mL] | MIC [4] [µg/mL] | MIC (Candida albicans [5]) [µg/mL] | MIC (Cryptococcus neoformans) [µg/mL] | MIC (Pasteurella multocida) [µg/mL] | MIC [6] [µg/mL] | MIC (Enterococcus faecalis) [µg/mL] | MIC (Microsporum audouinii) [µg/mL] | deltaRm ([2]; octanol/water)
1 | CCCCCCCC(=O)SC(Cn1ccnc1)c1ccc(Cl)cc1Cl.O=C(O)C(=O)O (stereo not given) | 10 | 3 | < 0.1 | 0.44 | inactive | 100 | 30 | 30 | 10 | < 1 | 1 | 10 | 30 |  | 
2 | O=C(SC(Cn1ccnc1)c1ccc(Cl)cc1Cl)c1ccc(Cl)cc1.O=[N+]([O-])O (stereo not given) | 10 | 3 | < 0.1 | -0.03 | Active | > 100 | 30 | > 100 | 10 | < 1 | 1 | 10 | 100 |  | 
3 | O=C(O)C(=O)O.O=C(Oc1ccc(Cl)cc1)OC(Cn1ccnc1)c1ccc(Cl)cc1 (stereo not given) | > 100 |  | 10 | -0.52 |  |  |  |  | > 100 |  |  | 10 |  | 100 | 
4 | O=C(Cc1ccc(Cl)cc1)OC(Cn1ccnc1)c1ccc(Cl)cc1.O=C(O)C(=O)O (stereo not given) | 50 |  | 1 |  |  |  |  |  | 50 |  |  | 10 |  | 10 | -0.42
5 | Clc1ccc(COC(Cn2ccnc2)c2ccc(Cl)cc2Cl)c(Cl)c1 (stereo not given) [MICONAZOLE] | 30 (≈ 72.1 µM) | 1 (≈ 2.4 µM) | < 0.1 | 0 | Active | 10 (≈ 24 µM) | 3 (≈ 7.21 µM) | 3 (≈ 7.21 µM) | 30 (≈ 72.1 µM) | < 0.3 | < 0.1 | 3 (≈ 7.21 µM) | 10 (≈ 24 µM) |  | 
6 | O=C(O)C(=O)O.O=C(OC(Cn1ccnc1)c1ccc(Cl)cc1)c1ccccc1Cl (stereo not given) | 100 |  | 5 | -0.49 |  |  |  |  | 100 |  |  | 10 |  | 50 | 
7 | CCOC(=S)SC(Cn1ccnc1)c1ccc(Cl)cc1Cl.O=[N+]([O-])O (stereo not given) | 50 |  | < 0.1 | -0.27 |  |  |  |  | 50 | 1 |  | < 0.1 |  | 5 | 
8 | O=C(OC(Cn1ccnc1)c1ccc(Cl)cc1Cl)c1ccc(Cl)cc1.O=[N+]([O-])O (stereo not given) | 300 |  | < 0.1 | -0.39 | inactive |  | 100 |  | 300 | 3 |  | 30 |  |  | 
9 | O=C(OC(Cn1ccnc1)c1ccc(Cl)cc1)c1ccc(Cl)cc1.O=[N+]([O-])O (stereo not given) | > 100 |  | 100 | -0.31 |  |  |  |  | > 100 | 10 |  | > 100 |  | 100 | 
10 | O=C(O)C(=O)O.O=C(OC(Cn1ccnc1)c1ccc(Cl)cc1Cl)c1ccc([N+](=O)[O-])cc1 (stereo not given) | > 300 |  | 0.33 | -0.54 |  |  |  |  | > 300 |  |  | 10 |  | 33 | 
